Assay results as given in ChEMBL document CHEMBL1154497, “Evaluating the potential of vacuolar ATPase inhibitors as anticancer agents and multigram synthesis of the potent salicylihalamide analog saliphenylhalamide” (Bioorg Med Chem Lett, 2008).

What was measured:
[1] = Growth inhibition of human HME50 cells at 100 nM; assay type: cell-based
[2] = Growth inhibition of human HME50T cells at 100 nM; assay type: functional
SK-MEL-28 = assay: Cytotoxicity against human SK-MEL-28 cells expressing vacuolar ATPase; assay type: functional, cell-based
In short: (§1)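 Cancer cell lines treated across a range of compound concentrations; the concentration inhibiting growth by 50% was calculated. IC50 given as average ± standard deviation of three experiments.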

HCT-15 = assay: Cytotoxicity against human HCT15 cells expressing vacuolar ATPase; assay type: functional, cell-based; in short: as §1
SK-MES-1 = assay: Cytotoxicity against human SKMES1 cells expressing vacuolar ATPase; assay type: functional, cell-based; in short: as §1
HOS = assay: Cytotoxicity against human HOS cells expressing vacuolar ATPase; assay type: functional, cell-based; in short: as §1
ASPC1 = assay: Cytotoxicity against human AsPC1 cells expressing vacuolar ATPase; assay type: functional, cell-based; in short: as §1
A549 = assay: Cytotoxicity against human A549 cells expressing vacuolar ATPase; assay type: functional, cell-based; in short: as §1
MDA-MB-231 = assay: Cytotoxicity against human MDA-MB-231 cells expressing vacuolar ATPase; assay type: functional, cell-based; in short: as §1
SK-MEL-5 = assay: Cytotoxicity against human SK-MEL-5 cells expressing vacuolar ATPase; assay type: functional, cell-based; in short: as §1
A2058 = assay: Cytotoxicity against human A2058 cells expressing vacuolar ATPase; assay type: functional, cell-based; in short: as §1
HT-29 = assay: Cytotoxicity against human HT-29 cells expressing vacuolar ATPase; assay type: functional, cell-based; in short: as §1
MCF7 = assay: Cytotoxicity against human MCF7 cells expressing vacuolar ATPase; assay type: functional, cell-based; in short: as §1
NCI-H1299 = assay: Cytotoxicity against human NCI-H1299 cells expressing vacuolar ATPase; assay type: functional, cell-based; in short: as §1
SK-HEP1 = assay: Cytotoxicity against human SKHEP1 cells expressing vacuolar ATPase; assay type: functional, cell-based; in short: as §1
SW480 = assay: Cytotoxicity against human SW480 cells expressing vacuolar ATPase; assay type: functional, cell-based; in short: as §1
HepG2 = assay: Cytotoxicity against human HepG2 cells expressing vacuolar ATPase; assay type: functional, cell-based; in short: as §1
[3] = Cytotoxicity against human MCF7/DX cells expressing vacuolar ATPase; assay type: functional, cell-based
In short: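 Doxorubicin-resistant MCF-7 subline, resistant to chemotherapeutics that are P-glycoprotein substrates. Cells treated across a range of compound concentrations; the concentration inhibiting growth by 50% was calculated. IC50 given as average ± standard deviation of three experiments.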

PANC-1 = assay: Cytotoxicity against human PANC1 cells expressing vacuolar ATPase; assay type: functional, cell-based; in short: as §1
MG-63 = assay: Cytotoxicity against human MG63 cells expressing vacuolar ATPase; assay type: functional, cell-based; in short: as §1
HCT-116 = assay: Cytotoxicity against human HCT116 cells expressing vacuolar ATPase; assay type: functional, cell-based; in short: as §1
NCI-H460 = assay: Cytotoxicity against human NCI-H460 cells expressing vacuolar ATPase; assay type: functional, cell-based; in short: as §1

CC/C=C\C=C/C(=O)N/C=C/C[C@H]1C[C@@H](O)[C@@H](C)C/C=C/Cc2cccc(O)c2C(=O)O1 [SALICYLIHALAMIDE A]
inhibition at 0.1 µM [1]: 60%
inhibition at 0.1 µM [2]: 75%

C[C@H]1C/C=C/Cc2cccc(O)c2C(=O)O[C@@H](C/C=C/NC(=O)C#Cc2ccccc2)C[C@H]1O [SALIPHENYLHALAMIDE]
IC50 (SK-MEL-28): 98.5 nM
IC50 (HCT-15): 100 nM
IC50 (SK-MES-1): 76.4 nM
IC50 (HOS): 48.8 nM
IC50 (ASPC1): 75.9 nM
IC50 (A549): 146 nM
inhibition at 0.1 µM [2]: 95%
IC50 (MDA-MB-231): 180 nM
IC50 (SK-MEL-5): 106 nM
IC50 (A2058): 154 nM
IC50 (HT-29): 89.9 nM
IC50 (MCF7): 156 nM
IC50 (NCI-H1299): 77.2 nM
IC50 (SK-HEP1): 40.7 nM
IC50 (SW480): 425 nM
IC50 (HepG2): 79.2 nM
IC50 [3]: 160 nM
IC50 (PANC-1): 124 nM
IC50 (MG-63): 449 nM
IC50 (HCT-116): 69.3 nM
IC50 (NCI-H460): 52.9 nM
